Data published in ChEMBL document CHEMBL1122388, “beta 1-selective adrenoceptor antagonists. 2. 4-ether-linked phenoxypropanolamines” (J Med Chem, 1983).

What was measured:
[1] = target: Adrenergic receptor beta (Rattus norvegicus) (UniProt P18090+P10608+P26255); experiment: Beta agonistic activity as the dose required to increase heart rate by 30 beats/min in anesthetized rats upon intravenous administration; type: functional, organism-based
Procedure, shortened: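 Rats anesthetized with pentobarbitone sodium (75 mg/kg ip), reserpine-pretreated (5 mg/kg ip) 20-24 h earlier. Single doses of test compound given into tail vein, up to 20 animals depending on activity; blood pressure and heart rate recorded. ED30 (dose raising heart rate 30 beats/min) with 95% confidence limits from log dose-response linear regression.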

[2] = target: Beta-1 adrenergic receptor (Rattus norvegicus) (UniProt P18090); experiment: Compound was tested for beta-1 adrenergic receptor blocking activity as the dose required to inhibit 50% of tachycardia in anesthetized rats; type: functional
Chain of Beta-1 adrenergic receptor (Rattus norvegicus) (P18090 whole entry, looked up): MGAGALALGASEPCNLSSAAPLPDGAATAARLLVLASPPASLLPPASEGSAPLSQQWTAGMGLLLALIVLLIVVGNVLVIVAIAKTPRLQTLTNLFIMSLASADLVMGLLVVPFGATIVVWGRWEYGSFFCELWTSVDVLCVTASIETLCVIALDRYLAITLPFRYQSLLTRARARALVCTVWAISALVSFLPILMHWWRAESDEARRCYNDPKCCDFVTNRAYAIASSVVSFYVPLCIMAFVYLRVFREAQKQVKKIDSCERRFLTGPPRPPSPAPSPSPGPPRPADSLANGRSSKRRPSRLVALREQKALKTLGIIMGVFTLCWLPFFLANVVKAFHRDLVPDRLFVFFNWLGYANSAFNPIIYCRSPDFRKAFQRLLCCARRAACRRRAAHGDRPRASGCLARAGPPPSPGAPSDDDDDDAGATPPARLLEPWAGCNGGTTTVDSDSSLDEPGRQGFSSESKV
Procedure, shortened: (§1)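 Isoprenaline (0.1 µg/kg) and test compound in saline given into right femoral vein; blood pressure from left carotid artery, heart rate by tachograph triggered from arterial pulse. Test compound injected 5 min after isoprenaline, cumulative doses up to, in most cases, 2 mg/kg. Six rats per compound; ED50 with 95% confidence limits from log dose-response linear regression.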

[3] = target: Beta-2 adrenergic receptor (Rattus norvegicus) (UniProt P10608); experiment: Beta-2 adrenergic receptor antagonist activity as the dose required to inhibit 50% of vasodepressor response in anesthetized rats
Chain of Beta-2 adrenergic receptor (Rattus norvegicus) (P10608 whole entry, looked up): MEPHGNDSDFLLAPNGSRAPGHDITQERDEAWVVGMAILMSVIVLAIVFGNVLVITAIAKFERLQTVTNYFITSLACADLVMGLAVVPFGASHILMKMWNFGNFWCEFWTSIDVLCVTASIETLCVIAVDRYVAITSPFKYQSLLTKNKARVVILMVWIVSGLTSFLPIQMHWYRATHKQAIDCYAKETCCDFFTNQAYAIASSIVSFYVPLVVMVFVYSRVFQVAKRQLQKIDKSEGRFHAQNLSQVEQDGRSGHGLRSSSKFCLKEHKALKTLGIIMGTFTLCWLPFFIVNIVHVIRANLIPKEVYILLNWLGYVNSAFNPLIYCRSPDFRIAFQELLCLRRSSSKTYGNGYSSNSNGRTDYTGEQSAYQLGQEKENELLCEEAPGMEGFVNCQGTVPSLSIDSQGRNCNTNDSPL

[4] = target: Beta-1 adrenergic receptor (Rattus norvegicus) (UniProt P18090); experiment: Beta-1 adrenoceptor blocking activity as the dose required to inhibit 50% of tachycardia in anesthetized rats; type: functional; procedure, shortened: as §1

| ED50 [2] [mg/kg] | ED50 [3] [mg/kg] | ED50 [4] [mg/kg] | Structure (SMILES) | ED30 [1] [mg/kg] |
| --- | --- | --- | --- | --- |
| 0.163 | > 2 |  | CC(C)NCC(O)COc1ccc(CCOCCc2ccccc2)cc1 (centres undefined) | > 1 |
|  | > 10 | 0.052 | CC(C)NCC(O)COc1ccc(OCCOCCOc2ccc(OCC(O)CNC(C)C)cc2)cc1 (centres undefined) | 0.005 |
|  | > 2 | 0.001 | CC(C)NCC(O)COc1ccc(OCCOCCc2ccc(F)cc2)cc1F (centres undefined) | 0.045 |
|  | > 2 | 0.654 | CC(C)NCC(O)COc1ccc(OCCOCCc2ccc(C#N)cc2)cc1 (centres undefined) | 0.032 |
|  | > 2 | 0.001 | CC(C)NCC(O)COc1ccc(OCCOCCc2ccc(F)cc2)c(F)c1 (centres undefined) | > 1 |
|  | > 2 | 0.344 | COc1ccc(CCOCCOc2ccc(OCC(O)CNC(C)C)cc2)cc1 (centres undefined) | 0.009 |
|  | > 2 | > 2 | CC(=O)Nc1ccc(CCOCCOc2ccc(OCC(O)CNC(C)C)cc2)cc1 (centres undefined) | 0.029 |
|  | 0.979 | 0.018 | CC(C)(C)NCC(O)COc1ccc(OCCOCCc2ccccc2)cc1 (centres undefined) | 0.022 |
|  | > 2 | 0.004 | CC(C)NC[C@H](O)COc1ccc(OCCOCCc2ccc(F)cc2)cc1 (stereo in doubt; 14a) | 0.019 |
|  | > 2 | > 2 | CC(C)NC[C@H](O)COc1ccc(OCCOCCc2ccc(F)cc2)cc1 (stereo in doubt; 14b) | > 1 |
|  | > 5 | 0.041 | CC(C)NCC(O)COc1ccc(OCCOCCOc2ccccc2)cc1 (centres undefined) | 0.017 |
|  | > 2 | 0.003 | CC(C)NCC(O)COc1ccc(OCCOCCc2ccc(F)cc2)cc1 (centres undefined) | 0.037 |
|  | > 2 | 0.002 | CC(C)(C)NCC(O)COc1ccc(OCCOCCc2ccc(F)cc2)cc1 (centres undefined) | 0.024 |
| 0.068 | 0.924 |  | CC(C)NCC(O)COc1ccc(CCOCCOc2ccccc2)cc1 (centres undefined) | > 1 |
|  | > 2 | 0.572 | Cc1cc(OCCOCCc2ccccc2)ccc1OCC(O)CNC(C)C (centres undefined) | 0.057 |
|  | 0.834 | 0.025 | CC(C)NCC(O)COc1ccc(OCCOCCc2ccccc2)cc1Cl (centres undefined) | 0.016 |
|  | > 2 | 0.174 | CSc1ccc(CCOCCOc2ccc(OCC(O)CNC(C)C)cc2)cc1 (centres undefined) | 0.042 |
|  | > 50 | 0.015 | CC(C)NCC(O)COc1ccc(OCCOCCc2ccccc2)cc1 (centres undefined) | 0.02 |
|  |  | 0.091 | CC(C)NCC(O)COc1ccc(CC(N)=O)cc1 (centres undefined) | > 1 |
|  |  | 0.25 | COCCc1ccc(OCC(O)CNC(C)C)cc1 (centres undefined) | > 1 |
|  | > 2 | 0.627 | CC(C)NCC(O)COc1ccc(OCCOCCc2ccc(Cl)cc2)cc1 (centres undefined) | 0.032 |
|  | > 2 | 0.066 | Cc1ccc(CCOCCOc2ccc(OCC(O)CNC(C)C)cc2)cc1 (centres undefined) | 0.022 |
